Common to all, as to assay type: cell-based
For one assay, the target named is T1, human TMEM16A (Homo sapiens, UniProt Q5XXA6, DEL476-501).
T1 sequence (Q5XXA6 with tags, fused parts or gaps isoform Q5XXA6-5 DEL539-564): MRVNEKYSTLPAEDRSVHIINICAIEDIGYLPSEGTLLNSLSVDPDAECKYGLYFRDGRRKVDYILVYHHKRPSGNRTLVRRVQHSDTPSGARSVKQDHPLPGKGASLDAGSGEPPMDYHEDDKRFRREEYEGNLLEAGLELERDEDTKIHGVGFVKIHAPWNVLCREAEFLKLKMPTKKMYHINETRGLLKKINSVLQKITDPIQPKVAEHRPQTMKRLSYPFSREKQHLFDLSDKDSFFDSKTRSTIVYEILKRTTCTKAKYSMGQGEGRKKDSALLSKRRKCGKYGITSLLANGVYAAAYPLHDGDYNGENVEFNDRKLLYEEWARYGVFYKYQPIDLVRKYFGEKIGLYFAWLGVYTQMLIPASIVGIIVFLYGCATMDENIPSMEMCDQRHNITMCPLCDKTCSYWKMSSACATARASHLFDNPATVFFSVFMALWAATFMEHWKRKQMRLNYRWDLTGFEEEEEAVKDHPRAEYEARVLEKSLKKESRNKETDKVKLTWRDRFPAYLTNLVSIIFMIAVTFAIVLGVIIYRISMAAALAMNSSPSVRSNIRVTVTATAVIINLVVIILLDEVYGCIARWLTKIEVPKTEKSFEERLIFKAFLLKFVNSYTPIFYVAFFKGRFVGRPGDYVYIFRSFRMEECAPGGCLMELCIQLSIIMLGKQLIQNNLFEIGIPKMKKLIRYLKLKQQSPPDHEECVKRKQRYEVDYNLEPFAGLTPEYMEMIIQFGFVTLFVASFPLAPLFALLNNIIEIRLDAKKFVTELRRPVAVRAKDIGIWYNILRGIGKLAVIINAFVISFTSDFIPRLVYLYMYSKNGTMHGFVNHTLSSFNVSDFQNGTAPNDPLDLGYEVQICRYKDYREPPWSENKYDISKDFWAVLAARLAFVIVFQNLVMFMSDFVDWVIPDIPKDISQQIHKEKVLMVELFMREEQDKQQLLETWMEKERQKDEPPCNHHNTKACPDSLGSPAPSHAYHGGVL
Description: Single-shot microfluidics YFP fluorescence iodide influx assay, TMEM16A. As to conditions: TMEM16A-expressing FRT cells; fitted dose-response, Fig. 4B. The procedure, abridged:
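FRT cells stably co-expressing human TMEM16A (abc isoform) and YFP-F46L/H148Q/I152L were grown 8–24 h at 37 °C under perfusion on fibronectin-coated coverglass. Cells were perfused 10 min with a gradient between PBS and PBS containing 30 μM test compound. Solution was then switched to 70 mM I− plus 50 μM ATP. YFP fluorescence was imaged at 2 Hz, and the Hill equation was fitted.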

In assay [1] the target is T2, human CFTR (Homo sapiens, UniProt P13569). Description: Conventional plate reader YFP fluorescence iodide influx assay, CFTR.
Assay [2] concerns the target T2, human CFTR. Description: Single-shot microfluidics YFP fluorescence iodide influx assay, CFTR.

T2 sequence (P13569 whole entry): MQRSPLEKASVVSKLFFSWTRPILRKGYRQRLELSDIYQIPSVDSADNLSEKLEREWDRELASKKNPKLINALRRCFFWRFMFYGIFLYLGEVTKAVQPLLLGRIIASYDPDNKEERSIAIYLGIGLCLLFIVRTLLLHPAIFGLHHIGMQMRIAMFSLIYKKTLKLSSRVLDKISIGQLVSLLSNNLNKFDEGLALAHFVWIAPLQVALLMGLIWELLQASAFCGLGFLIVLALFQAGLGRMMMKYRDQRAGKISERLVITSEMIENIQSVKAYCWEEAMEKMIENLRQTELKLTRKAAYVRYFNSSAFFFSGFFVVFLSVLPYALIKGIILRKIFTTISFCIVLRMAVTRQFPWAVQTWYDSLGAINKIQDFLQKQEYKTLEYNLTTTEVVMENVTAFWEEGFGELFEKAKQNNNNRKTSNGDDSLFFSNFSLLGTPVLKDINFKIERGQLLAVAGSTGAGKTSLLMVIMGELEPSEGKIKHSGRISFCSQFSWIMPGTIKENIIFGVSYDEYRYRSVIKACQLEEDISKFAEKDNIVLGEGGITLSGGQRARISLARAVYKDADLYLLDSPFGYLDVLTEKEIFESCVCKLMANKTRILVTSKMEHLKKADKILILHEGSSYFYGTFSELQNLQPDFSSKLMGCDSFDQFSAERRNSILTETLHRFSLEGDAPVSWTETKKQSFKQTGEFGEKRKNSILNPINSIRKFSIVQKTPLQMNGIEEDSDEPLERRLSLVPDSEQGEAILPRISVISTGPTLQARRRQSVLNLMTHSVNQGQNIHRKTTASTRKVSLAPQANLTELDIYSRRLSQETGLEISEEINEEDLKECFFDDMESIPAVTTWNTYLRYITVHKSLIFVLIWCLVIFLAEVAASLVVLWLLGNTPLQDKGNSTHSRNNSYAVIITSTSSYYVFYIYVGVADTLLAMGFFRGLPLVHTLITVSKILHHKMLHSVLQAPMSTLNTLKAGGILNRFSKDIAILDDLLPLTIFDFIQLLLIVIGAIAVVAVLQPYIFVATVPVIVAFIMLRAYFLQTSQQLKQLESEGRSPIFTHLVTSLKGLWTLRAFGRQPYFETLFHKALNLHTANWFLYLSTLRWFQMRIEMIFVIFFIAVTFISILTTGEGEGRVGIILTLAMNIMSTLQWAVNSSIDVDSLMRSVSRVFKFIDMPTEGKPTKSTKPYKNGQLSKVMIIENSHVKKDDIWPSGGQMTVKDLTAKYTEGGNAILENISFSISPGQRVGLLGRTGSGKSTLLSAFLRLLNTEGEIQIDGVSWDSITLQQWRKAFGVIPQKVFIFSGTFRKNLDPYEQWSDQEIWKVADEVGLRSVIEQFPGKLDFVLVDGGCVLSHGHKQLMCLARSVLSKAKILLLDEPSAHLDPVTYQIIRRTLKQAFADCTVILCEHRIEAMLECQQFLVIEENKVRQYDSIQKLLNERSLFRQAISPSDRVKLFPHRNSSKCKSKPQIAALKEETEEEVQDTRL

For `CCc1c(C)nc(SCC(=O)Nc2nc(-c3ccc(OC)cc3)cs2)[nH]c1=O` [TMinh-A01], the “nH (Hill coefficient, TMEM16A inhibition, single-shot microfluidics)” value at human TMEM16A was 2.2.

In general, IC50 refers to the concentration that gives 50% inhibition. Read a high IC50 as weaker potency in that assay. Consider `C=C[C@@]1(C)CC(=O)[C@]2(O)[C@@]3(C)[C@@H](O)CCC(C)(C)[C@@H]3[C@H](O)[C@H](OC(C)=O)[C@@]2(C)O1` [forskolin], for which the IC50 against human CFTR [1] is 2.9 ± 0.4 µM; against human CFTR [2] it was 3.2 ± 0.2 µM. Besides, the “nH (Hill coefficient, CFTR activation, single-shot microfluidics)” value at human CFTR [2] (CFTR-expressing FRT cells, fitted dose-response, Fig. 3C) is 1.8.

On to CFTRinh-172, for which the “nH (Hill coefficient, CFTR inhibition, single-shot microfluidics)” value at human CFTR [2] (CFTR-expressing FRT cells, 5 μM forskolin, fitted dose-response, Fig. 3E) is given as 1.4.

The values above are taken from paper PMC3904508 (Lab on a chip, 2013).
